Measured values pooled from the literature.
Each line is one published result; the experiments were not run side by side.

Structure (SMILES)	tested on	test	system	setting	endpoint	result
CCC1(c2ccccc2)C(=O)NC(=O)NC1=O	HepG2	cell growth or viability, ATP luminescence			CC50	> 1000 µM
O=C(c1ccc(-n2sc3ncccc3c2=O)cc1)N1CCOCC1		metabolic stability	human, liver microsomes		half-life	> 120 min
CCCCCCCCCCOc1cc2c(O)c(C(=O)OCC)cnc2cc1OCC	HepG2	cell growth or viability		72 h	IC50	> 100 µM
Cc1cc(C)nc(Nc2ncc(C(=O)NCCc3c(C)[nH]c4ccccc34)cn2)c1		metabolic stability	male human, hepatocytes	1 µM	half-life	41 min
O=C1[O][Pt]2([NH][C@@H]3CCCC[C@H]3[NH]2)[O]C1=O (relative stereo)			cynomolgus monkey, plasma	intravenous, 2 mg/kg	AUC(0-t)	9170 ng·h/mL
COC(=O)[C@@H]1[C@@H](c2ccccc2)[C@]2(c3ccc(OC)cc3)Oc3cc(OC)cc(OC)c3[C@@]23N=C(C)N[C@@]13O	HepG2	cell growth or viability, MTT		48 h	CC50	0.0105 µM
CN1CCCCC1Cn1cc(C(=O)c2cc([N+](=O)[O-])ccc2I)c2ccccc21 (racemic)			mouse, plasma	intravenous, 25 mg/kg	MRT	54.7 min
N=c1c2c(-c3ccccc3)c(-c3ccccc3)n(Cc3ccccc3)c2ncn1[C@H]1CC[C@H](O)CC1			male cynomolgus monkey, plasma	oral, 1 mg/kg, single dose	AUC(0-inf)	27800 ng·h/mL
